# Source: ChEMBL document CHEMBL1145200, “4-Benzyl and 4-benzoyl-3-dimethylaminopyridin-2(1H)-ones: in vitro evaluation of new C-3-amino-substituted and C-5,6-alkyl-substituted analogues against clinically important HIV mutant strains” (J Med Chem, 2005)
# Tested on: Human immunodeficiency virus 1
# Experiment: In vitro inhibitory concentration against HIV G190S mutant strain
# Format: functional, organism-based
# Conditions: not given
# Method in brief: (§1)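 MT4 human T-lymphoblastoid cells, grown in RPMI 1640 with 10% fetal calf serum and antibiotics at 37 °C under 5% CO2. Mutant HIV-1 strains were added at 200 CCID50/well with 30 000 cells/well across a compound concentration range. After 5 days at 37 °C, viability was read by MTT colorimetry. EC50 is the concentration giving 50% infection relative to the drug-free control.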
row,Structure (SMILES),IC50 [nM]
1,CCc1c(C)[nH]c(=O)c(N(C)C(C)COC)c1Cc1cc(C)cc(C)c1 (configuration not stated),62
2,CCc1c(C)[nH]c(=O)c(N(C)CCOC)c1Cc1cc(C)cc(C)c1,42
3,CCc1c(C)nc(O)c(N(C)CCOC)c1C(=O)c1cccc(C)c1,3
4,CCc1c(CO)nc(O)c(N(C)C)c1C(=O)c1cc(C)cc(C)c1,2
5,Cc1ccnc2c1NC(=O)c1cccnc1N2C1CC1 [NEVIRAPINE],44

# Tested on: Human immunodeficiency virus 1
# Experiment: In vitro inhibitory concentration against HIV F227C mutant strain
# Format: functional, organism-based
# Conditions: not given
# Method in brief: as §1
row,Structure (SMILES),IC50 [nM]
1,CCc1c(C)[nH]c(=O)c(N(C)C(C)COC)c1Cc1cc(C)cc(C)c1 (configuration not stated),869
2,CCc1c(C)[nH]c(=O)c(N(C)CCOC)c1Cc1cc(C)cc(C)c1,339
3,CCc1c(C)nc(O)c(N(C)CCOC)c1C(=O)c1cccc(C)c1,224
4,CCc1c(CO)nc(O)c(N(C)C)c1C(=O)c1cc(C)cc(C)c1,234
5,Cc1ccnc2c1NC(=O)c1cccnc1N2C1CC1 [NEVIRAPINE],135

# Tested on: Human immunodeficiency virus 1
# Experiment: In vitro inhibitory concentration against HIV-1 Y181C mutant strain
# Format: functional, organism-based
# Conditions: not given
# Method in brief: as §1
row,Structure (SMILES),IC50 [nM]
1,CCc1c(C)[nH]c(=O)c(NC(C)=O)c1Cc1cc(C)cc(C)c1,25100
2,CCc1c(C)[nH]c(=O)c(N(C)C(C)COC)c1Cc1cc(C)cc(C)c1 (configuration not stated),398
3,CCc1c(C)[nH]c(=O)c(N(C)CCOC)c1Cc1cc(C)cc(C)c1,316
4,CCc1c(C)nc(O)c(N(C)CCOC)c1C(=O)c1cccc(C)c1,631
5,CCc1c(CO)nc(O)c(N(C)C)c1C(=O)c1cc(C)cc(C)c1,72
6,Cc1ccnc2c1NC(=O)c1cccnc1N2C1CC1 [NEVIRAPINE],10000

# Tested on: Human immunodeficiency virus 1
# Experiment: In vitro inhibitory concentration against HIV G190A mutant strain
# Format: functional, organism-based
# Conditions: not given
# Method in brief: as §1
row,Structure (SMILES),IC50 [nM]
1,CCc1c(C)[nH]c(=O)c(N(C)C(C)COC)c1Cc1cc(C)cc(C)c1 (configuration not stated),78
2,CCc1c(C)[nH]c(=O)c(N(C)CCOC)c1Cc1cc(C)cc(C)c1,16
3,CCc1c(C)nc(O)c(N(C)CCOC)c1C(=O)c1cccc(C)c1,3
4,CCc1c(CO)nc(O)c(N(C)C)c1C(=O)c1cc(C)cc(C)c1,3

# Tested on: Human immunodeficiency virus 1
# Experiment: In vitro inhibitory concentration against HIV L100I and K103N mutant strain
# Format: functional, organism-based
# Conditions: not given
# Method in brief: as §1
row,Structure (SMILES),IC50 [nM]
1,CCc1c(C)[nH]c(=O)c(N(C)C(C)COC)c1Cc1cc(C)cc(C)c1 (configuration not stated),1000
2,CCc1c(C)[nH]c(=O)c(N(C)CCOC)c1Cc1cc(C)cc(C)c1,121
3,CCc1c(C)nc(O)c(N(C)CCOC)c1C(=O)c1cccc(C)c1,17
4,CCc1c(CO)nc(O)c(N(C)C)c1C(=O)c1cc(C)cc(C)c1,20

# Tested on: Human immunodeficiency virus 1
# Experiment: Selective index value (ratio of CC50 to IC50 value)against HIV LAI cell line
# Format: functional
# Conditions: not given
# Method in brief: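 Ratio of CC50 to IC50 against LAI. CC50 came from mock-infected MT4 cultures (30 000 cells/well) given the same compound concentration range, run in parallel with LAI-infected cultures (200 CCID50/well). Incubation was 5 days at 37 °C in 5% CO2, with MTT viability read-out.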
row,Structure (SMILES),SI
1,CCc1c(C)[nH]c(=O)c(NC(C)=O)c1Cc1cc(C)cc(C)c1,251
2,CCc1c(C)[nH]c(=O)c(N(C)C(C)COC)c1Cc1cc(C)cc(C)c1 (configuration not stated),7940
3,CCc1c(C)[nH]c(=O)c(N(C)CCOC)c1Cc1cc(C)cc(C)c1,20000
4,CCc1c(C)nc(O)c(N(C)CCOC)c1C(=O)c1cccc(C)c1,79400
5,CCc1c(CO)nc(O)c(N(C)C)c1C(=O)c1cc(C)cc(C)c1,12600

# Tested on: Human immunodeficiency virus 1
# Experiment: In vitro inhibitory concentration against HIV K101E mutant strain
# Format: functional, organism-based
# Conditions: not given
# Method in brief: as §1
row,Structure (SMILES),IC50 [nM]
1,CCc1c(C)[nH]c(=O)c(N(C)C(C)COC)c1Cc1cc(C)cc(C)c1 (configuration not stated),58
2,CCc1c(C)[nH]c(=O)c(N(C)CCOC)c1Cc1cc(C)cc(C)c1,10
3,CCc1c(C)nc(O)c(N(C)CCOC)c1C(=O)c1cccc(C)c1,3
4,CCc1c(CO)nc(O)c(N(C)C)c1C(=O)c1cc(C)cc(C)c1,5

# Tested on: Human immunodeficiency virus 1
# Experiment: In vitro inhibitory concentration value against HIV K103N and Y181C mutant strain
# Format: functional, organism-based
# Conditions: not given
# Method in brief: as §1
row,Structure (SMILES),IC50 [nM]
1,CCc1c(C)[nH]c(=O)c(N(C)C(C)COC)c1Cc1cc(C)cc(C)c1 (configuration not stated),8680
2,CCc1c(C)[nH]c(=O)c(N(C)CCOC)c1Cc1cc(C)cc(C)c1,3340
3,CCc1c(C)nc(O)c(N(C)CCOC)c1C(=O)c1cccc(C)c1,2810
4,CCc1c(CO)nc(O)c(N(C)C)c1C(=O)c1cc(C)cc(C)c1,149
5,Cc1ccnc2c1NC(=O)c1cccnc1N2C1CC1 [NEVIRAPINE],100000

# Tested on: Human immunodeficiency virus 1
# Experiment: In vitro inhibitory concentration against HIV E138K mutant strain
# Format: functional, organism-based
# Conditions: not given
# Method in brief: as §1
row,Structure (SMILES),IC50 [nM]
1,CCc1c(C)[nH]c(=O)c(N(C)C(C)COC)c1Cc1cc(C)cc(C)c1 (configuration not stated),17
2,CCc1c(C)[nH]c(=O)c(N(C)CCOC)c1Cc1cc(C)cc(C)c1,10
3,CCc1c(C)nc(O)c(N(C)CCOC)c1C(=O)c1cccc(C)c1,3
4,CCc1c(CO)nc(O)c(N(C)C)c1C(=O)c1cc(C)cc(C)c1,4
5,Cc1ccnc2c1NC(=O)c1cccnc1N2C1CC1 [NEVIRAPINE],50

# Tested on: Human immunodeficiency virus 1
# Experiment: In vitro inhibitory concentration against HIV K103N mutant strain
# Format: functional, organism-based
# Conditions: not given
# Method in brief: as §1
row,Structure (SMILES),IC50 [nM]
1,CCc1c(C)[nH]c(=O)c(NC(C)=O)c1Cc1cc(C)cc(C)c1,20000
2,CCc1c(C)[nH]c(=O)c(N(C)C(C)COC)c1Cc1cc(C)cc(C)c1 (configuration not stated),79
3,CCc1c(C)[nH]c(=O)c(N(C)CCOC)c1Cc1cc(C)cc(C)c1,63
4,CCc1c(C)nc(O)c(N(C)CCOC)c1C(=O)c1cccc(C)c1,20
5,CCc1c(CO)nc(O)c(N(C)C)c1C(=O)c1cc(C)cc(C)c1,3

# Tested on: Human immunodeficiency virus 1
# Experiment: In vitro inhibitory concentration against HIV LAI cell line
# Format: functional, organism-based
# Conditions: Human immunodeficiency virus 1, LAI
# Method in brief: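 HIV-1 LAI was added at 200 CCID50/well to MT4 human T-lymphoblastoid cells (30 000 cells/well) across a concentration range of compound. Cells were grown in RPMI 1640 with 10% fetal calf serum and antibiotics. After 5 days at 37 °C in 5% CO2, cell viability was read by MTT colorimetry. EC50 was the concentration giving 50% infection versus the drug-free control.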
row,Structure (SMILES),IC50 [nM]
1,CCc1c(C)[nH]c(=O)c(NC(C)=O)c1Cc1cc(C)cc(C)c1,398
2,CCc1c(C)[nH]c(=O)c(N(C)C(C)COC)c1Cc1cc(C)cc(C)c1 (configuration not stated),6
3,CCc1c(C)[nH]c(=O)c(N(C)CCOC)c1Cc1cc(C)cc(C)c1,2
4,CCc1c(C)nc(O)c(N(C)CCOC)c1C(=O)c1cccc(C)c1,1
5,CCc1c(CO)nc(O)c(N(C)C)c1C(=O)c1cc(C)cc(C)c1,1

# Tested on: Human immunodeficiency virus 1
# Experiment: In vitro inhibitory concentration against HIV K101E and K103N mutant strain
# Format: functional, organism-based
# Conditions: not given
# Method in brief: as §1
row,Structure (SMILES),IC50 [nM]
1,CCc1c(C)[nH]c(=O)c(N(C)C(C)COC)c1Cc1cc(C)cc(C)c1 (configuration not stated),362
2,CCc1c(C)[nH]c(=O)c(N(C)CCOC)c1Cc1cc(C)cc(C)c1,69
3,CCc1c(C)nc(O)c(N(C)CCOC)c1C(=O)c1cccc(C)c1,15
4,CCc1c(CO)nc(O)c(N(C)C)c1C(=O)c1cc(C)cc(C)c1,7

# Tested on: Human immunodeficiency virus 1
# Experiment: In vitro inhibitory concentration against HIV V179E mutant strain
# Format: functional, organism-based
# Conditions: not given
# Method in brief: as §1
row,Structure (SMILES),IC50 [nM]
1,CCc1c(C)[nH]c(=O)c(N(C)C(C)COC)c1Cc1cc(C)cc(C)c1 (configuration not stated),9
2,CCc1c(C)[nH]c(=O)c(N(C)CCOC)c1Cc1cc(C)cc(C)c1,3
3,CCc1c(C)nc(O)c(N(C)CCOC)c1C(=O)c1cccc(C)c1,1
4,CCc1c(CO)nc(O)c(N(C)C)c1C(=O)c1cc(C)cc(C)c1,1
5,Cc1ccnc2c1NC(=O)c1cccnc1N2C1CC1 [NEVIRAPINE],195

# Tested on: Human immunodeficiency virus 1
# Experiment: In vitro inhibitory concentration against HIV Y188L mutant strain
# Format: functional, organism-based
# Conditions: not given
# Method in brief: as §1
row,Structure (SMILES),IC50 [nM]
1,CCc1c(C)[nH]c(=O)c(NC(C)=O)c1Cc1cc(C)cc(C)c1,100000
2,CCc1c(C)[nH]c(=O)c(N(C)C(C)COC)c1Cc1cc(C)cc(C)c1 (configuration not stated),251
3,CCc1c(C)[nH]c(=O)c(N(C)CCOC)c1Cc1cc(C)cc(C)c1,100
4,CCc1c(C)nc(O)c(N(C)CCOC)c1C(=O)c1cccc(C)c1,1260
5,CCc1c(CO)nc(O)c(N(C)C)c1C(=O)c1cc(C)cc(C)c1,631
6,Cc1ccnc2c1NC(=O)c1cccnc1N2C1CC1 [NEVIRAPINE],100000

# Tested on: Human immunodeficiency virus 1
# Experiment: In vitro inhibitory concentration against HIV L100I mutant strain
# Format: functional, organism-based
# Conditions: not given
# Method in brief: as §1
row,Structure (SMILES),IC50 [nM]
1,CCc1c(C)[nH]c(=O)c(N(C)C(C)COC)c1Cc1cc(C)cc(C)c1 (configuration not stated),79
2,CCc1c(C)[nH]c(=O)c(N(C)CCOC)c1Cc1cc(C)cc(C)c1,3
3,CCc1c(C)nc(O)c(N(C)CCOC)c1C(=O)c1cccc(C)c1,8
4,CCc1c(CO)nc(O)c(N(C)C)c1C(=O)c1cc(C)cc(C)c1,1

# Tested on: Human immunodeficiency virus 1
# Experiment: In vitro inhibitory concentration against HIV F227L and V106A mutant strain
# Format: functional, organism-based
# Conditions: not given
# Method in brief: as §1
row,Structure (SMILES),IC50 [nM]
1,CCc1c(C)[nH]c(=O)c(N(C)C(C)COC)c1Cc1cc(C)cc(C)c1 (configuration not stated),10000
2,CCc1c(C)[nH]c(=O)c(N(C)CCOC)c1Cc1cc(C)cc(C)c1,2510
3,CCc1c(C)nc(O)c(N(C)CCOC)c1C(=O)c1cccc(C)c1,251
4,CCc1c(CO)nc(O)c(N(C)C)c1C(=O)c1cc(C)cc(C)c1,794
5,Cc1ccnc2c1NC(=O)c1cccnc1N2C1CC1 [NEVIRAPINE],163
